In brackets after ≈: the same amount, converted by molar mass.
Tested on: Mycobacterium tuberculosis
Experiment: Antimicrobial activity against Mycobacterium tuberculosis H37Rv ATCC 27294 after 16 to 24 hrs by microplate alamar blue assay
Type: functional
Conditions: not given
Method in brief: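 M. tuberculosis H37Rv inoculum 2×10^5 cfu/mL (100 µL) added to twofold dilutions in Middlebrook 7H12 medium; final test range 128 µM to 0.5 µM from 12.8 mM DMSO stocks. Incubated 37 °C; day 7 Tween 80 plus Alamar Blue added, further 16-24 h at 37 °C. Fluorescence ex 530/em 590 nm; MIC = lowest concentration giving >90% fluorescence reduction versus replicate bacteria-only controls. Rifampin, isoniazid controls.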
`CC(C)[C@H](NC(=O)OCC1c2ccccc2-c2ccccc21)C(=O)O/N=C1\c2ccccc2-c2c1c(N1CCN(c3ccccn3)CC1)nc1ccc(Br)cc21` showed an MIC of 1.47 µg/mL (≈ 1.82 µM).
Work on `CCCCCC(=O)O/N=C1\c2ccccc2-c2c1c(-n1ccnc1)nc1ccc(Br)cc21` yielded an MIC of 1.5 µg/mL (≈ 3.07 µM).
Molecule `CC(=O)NCC(=O)O/N=C1\c2ccccc2-c2c1c(N1CCN(c3ccccn3)CC1)nc1ccc(Br)cc21` has an MIC of 6 µg/mL (≈ 10.2 µM).
Work on `C[C@H](NC(=O)OC(C)(C)C)C(=O)O/N=C1\c2ccccc2-c2c1c(N1CCN(c3ccccn3)CC1)nc1ccc(Br)cc21` yielded an MIC of 6 µg/mL (≈ 9.12 µM).
In the case of `CC(C)(C)OC(=O)N[C@H](C(=O)O/N=C1\c2ccccc2-c2c1c(N1CCN(c3ccccn3)CC1)nc1ccc(Br)cc21)C(C)(C)C`, the MIC is reported as 1.52 µg/mL (≈ 2.17 µM).

Tested on: not listed separately
Experiment: Cytotoxicity against human U937 cells assessed as cell viability at 1.25 ug/ml after 72 hrs by MTT assay
Type: cell-based, U-937
Conditions: read-out: Activity
Method in brief: (§1)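 U937 human monocytic cells plated at 1 × 10^5 cells/mL and allowed to adhere for 1 h at 37 °C in 5% CO2. Non-adherent cells were washed off with RPMI 1640. Adherent cells were exposed to compound in triplicate, with medium alone as the live control and 3% Tween 20 as the dead control. MTT (5 mg/mL in PBS) was then added for 3 h at 37 °C. Formazan was dissolved in 0.4 M HCl/isopropanol and absorbance read at 600 nm. Results are expressed as % cell viability.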
`CC(C)[C@H](NC(=O)OCC1c2ccccc2-c2ccccc21)C(=O)O/N=C1\c2ccccc2-c2c1c(N1CCN(c3ccccn3)CC1)nc1ccc(Br)cc21` showed a viability at 72 h, 1.25 ug/ml of 85%.
In the case of `CCCCCC(=O)O/N=C1\c2ccccc2-c2c1c(-n1ccnc1)nc1ccc(Br)cc21`, the viability at 72 h, 1.25 ug/ml is reported as 81%.
Molecule `CC(=O)NCC(=O)O/N=C1\c2ccccc2-c2c1c(N1CCN(c3ccccn3)CC1)nc1ccc(Br)cc21` has a viability at 72 h, 1.25 ug/ml of 83%.
For `C[C@H](NC(=O)OC(C)(C)C)C(=O)O/N=C1\c2ccccc2-c2c1c(N1CCN(c3ccccn3)CC1)nc1ccc(Br)cc21`, the viability at 72 h, 1.25 ug/ml was 100%.
`CC(C)(C)OC(=O)N[C@H](C(=O)O/N=C1\c2ccccc2-c2c1c(N1CCN(c3ccccn3)CC1)nc1ccc(Br)cc21)C(C)(C)C` showed a viability at 72 h, 1.25 ug/ml of 92%.

Tested on: not listed separately
Experiment: Cytotoxicity against human U937 cells assessed as cell viability at 5 ug/ml after 72 hrs by MTT assay
Type: cell-based, U-937
Conditions: read-out: Activity
Method in brief: as §1
Molecule `CC(C)[C@H](NC(=O)OCC1c2ccccc2-c2ccccc21)C(=O)O/N=C1\c2ccccc2-c2c1c(N1CCN(c3ccccn3)CC1)nc1ccc(Br)cc21` has a viability at 72 h, 5 ug/ml of 89%.
For `CC(C)(C)OC(=O)N[C@H](C(=O)O/N=C1\c2ccccc2-c2c1c(N1CCN(c3ccccn3)CC1)nc1ccc(Br)cc21)C(C)(C)C`, the viability at 72 h, 5 ug/ml was 86%.

Tested on: not listed separately
Experiment: Cytotoxicity against human U937 cells assessed as cell viability at 10 ug/ml after 72 hrs by MTT assay
Type: cell-based, U-937
Conditions: read-out: Activity
Method in brief: as §1
In the case of `CC(C)[C@H](NC(=O)OCC1c2ccccc2-c2ccccc21)C(=O)O/N=C1\c2ccccc2-c2c1c(N1CCN(c3ccccn3)CC1)nc1ccc(Br)cc21`, the viability at 72 h, 10 ug/ml is reported as 81%.
With `CCCCCC(=O)O/N=C1\c2ccccc2-c2c1c(-n1ccnc1)nc1ccc(Br)cc21` the viability at 72 h, 10 ug/ml was 100%.
Work on `CC(=O)NCC(=O)O/N=C1\c2ccccc2-c2c1c(N1CCN(c3ccccn3)CC1)nc1ccc(Br)cc21` yielded a viability at 72 h, 10 ug/ml of 77%.
With `C[C@H](NC(=O)OC(C)(C)C)C(=O)O/N=C1\c2ccccc2-c2c1c(N1CCN(c3ccccn3)CC1)nc1ccc(Br)cc21` the viability at 72 h, 10 ug/ml was 100%.
`CC(C)(C)OC(=O)N[C@H](C(=O)O/N=C1\c2ccccc2-c2c1c(N1CCN(c3ccccn3)CC1)nc1ccc(Br)cc21)C(C)(C)C` showed a viability at 72 h, 10 ug/ml of 87%.

Tested on: not listed separately
Experiment: Cytotoxicity against human U937 cells assessed as cell viability at 20 ug/ml after 72 hrs by MTT assay
Type: cell-based, U-937
Conditions: read-out: Activity
Method in brief: as §1
Molecule `CC(C)[C@H](NC(=O)OCC1c2ccccc2-c2ccccc21)C(=O)O/N=C1\c2ccccc2-c2c1c(N1CCN(c3ccccn3)CC1)nc1ccc(Br)cc21` has a viability at 72 h, 20 ug/ml of 80%.
Work on `CC(C)(C)OC(=O)N[C@H](C(=O)O/N=C1\c2ccccc2-c2c1c(N1CCN(c3ccccn3)CC1)nc1ccc(Br)cc21)C(C)(C)C` yielded a viability at 72 h, 20 ug/ml of 82%.

Tested on: Serum
Experiment: Stability of the compound in 80% human blood serum assessed as hydrolysis to 2-bromo-6-(1H-imidazol-1-yl)-7H-indeno[2,1-c]quinolin-7-one oxime at 1 mg after 24 hrs at 37 degC by LC-MS analysis
Type: ADME, cell-free
Parameters: scale not given: the % may be the effect or the level left
Conditions: not given
Method in brief: (§2)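 Enzymatic hydrolysis: 1 mg prodrug dissolved in 1 mL ethanol, then 200 µL preheated human blood serum diluted to 80% with 0.16 M phosphate buffer (pH 7.4) was added. Samples were kept at 37 °C (24 h) and centrifuged 10 min at 10,000 rpm. Remaining prodrug in the supernatant was monitored by TLC and LC-MS. t1/2 is the time to 50% hydrolysis.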
Molecule `CC(C)[C@H](NC(=O)OCC1c2ccccc2-c2ccccc21)C(=O)O/N=C1\c2ccccc2-c2c1c(N1CCN(c3ccccn3)CC1)nc1ccc(Br)cc21` has an Activity of 7%.
Work on `CCCCCC(=O)O/N=C1\c2ccccc2-c2c1c(-n1ccnc1)nc1ccc(Br)cc21` yielded an Activity of 85%.
Work on `CC(=O)NCC(=O)O/N=C1\c2ccccc2-c2c1c(N1CCN(c3ccccn3)CC1)nc1ccc(Br)cc21` yielded an Activity of 95%.
With `C[C@H](NC(=O)OC(C)(C)C)C(=O)O/N=C1\c2ccccc2-c2c1c(N1CCN(c3ccccn3)CC1)nc1ccc(Br)cc21` the Activity was 66%.
`CC(C)(C)OC(=O)N[C@H](C(=O)O/N=C1\c2ccccc2-c2c1c(N1CCN(c3ccccn3)CC1)nc1ccc(Br)cc21)C(C)(C)C` showed an Activity of 11%.

Tested on: not listed separately
Experiment: Stability of the compound in 10% aqueous ammonia buffer at pH 8 assessed as hydrolysis to 2-bromo-6-(1H-imidazol-1-yl)-7H-indeno[2,1-c]quinolin-7-one oxime at 1 mg at 37 degC by LC-MS analysis
Type: physicochemical
Parameters: scale not given: the % may be the effect or the level left
Conditions: not given
Method in brief: (§3)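 Chemical hydrolysis: 1 mg prodrug dissolved in 1 mL of 10% aqueous ammonia in methanol (pH 8) and held in a thermostatted water bath at 37 °C, up to 24 h. Conversion to the parent oxime was followed by TLC and LC-MS. t1/2 is the time to 50% hydrolysis.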
`CC(C)[C@H](NC(=O)OCC1c2ccccc2-c2ccccc21)C(=O)O/N=C1\c2ccccc2-c2c1c(N1CCN(c3ccccn3)CC1)nc1ccc(Br)cc21` gave an Activity of 96%.
With `CCCCCC(=O)O/N=C1\c2ccccc2-c2c1c(-n1ccnc1)nc1ccc(Br)cc21` the Activity was 90%.
In the case of `CC(=O)NCC(=O)O/N=C1\c2ccccc2-c2c1c(N1CCN(c3ccccn3)CC1)nc1ccc(Br)cc21`, the Activity is reported as 95%.
Molecule `C[C@H](NC(=O)OC(C)(C)C)C(=O)O/N=C1\c2ccccc2-c2c1c(N1CCN(c3ccccn3)CC1)nc1ccc(Br)cc21` has an Activity of 95%.
`CC(C)(C)OC(=O)N[C@H](C(=O)O/N=C1\c2ccccc2-c2c1c(N1CCN(c3ccccn3)CC1)nc1ccc(Br)cc21)C(C)(C)C` showed an Activity of 95%.

Tested on: not listed separately
Experiment: Half life in human blood serum by LC-MS analysis
Type: ADME, cell-free, Plasma
Conditions: not given
Method in brief: as §2
With `CCCCCC(=O)O/N=C1\c2ccccc2-c2c1c(-n1ccnc1)nc1ccc(Br)cc21` the half-life was 240 h.
For `CC(=O)NCC(=O)O/N=C1\c2ccccc2-c2c1c(N1CCN(c3ccccn3)CC1)nc1ccc(Br)cc21`, the half-life was 192 h.
In the case of `C[C@H](NC(=O)OC(C)(C)C)C(=O)O/N=C1\c2ccccc2-c2c1c(N1CCN(c3ccccn3)CC1)nc1ccc(Br)cc21`, the half-life is reported as 480 h.

Tested on: not listed separately
Experiment: Half life in 10% aqueous ammonia buffer at pH 8 assessed as hydrolysis to 2-bromo-6-(1H-imidazol-1-yl)-7H-indeno[2,1-c]quinolin-7-one oxime at 37 degC by LC-MS analysis
Type: physicochemical
Conditions: not given
Method in brief: as §3
Work on `CC(C)[C@H](NC(=O)OCC1c2ccccc2-c2ccccc21)C(=O)O/N=C1\c2ccccc2-c2c1c(N1CCN(c3ccccn3)CC1)nc1ccc(Br)cc21` yielded a half-life of 24 h.
Work on `CCCCCC(=O)O/N=C1\c2ccccc2-c2c1c(-n1ccnc1)nc1ccc(Br)cc21` yielded a half-life of 144 h.
Molecule `CC(=O)NCC(=O)O/N=C1\c2ccccc2-c2c1c(N1CCN(c3ccccn3)CC1)nc1ccc(Br)cc21` has a half-life of 144 h.
In the case of `C[C@H](NC(=O)OC(C)(C)C)C(=O)O/N=C1\c2ccccc2-c2c1c(N1CCN(c3ccccn3)CC1)nc1ccc(Br)cc21`, the half-life is reported as 48 h.
In the case of `CC(C)(C)OC(=O)N[C@H](C(=O)O/N=C1\c2ccccc2-c2c1c(N1CCN(c3ccccn3)CC1)nc1ccc(Br)cc21)C(C)(C)C`, the half-life is reported as 48 h.

Tested on: not listed separately
Experiment: Octanol-water partition coefficient, log P of the compound at pH 7.4 at room temperature by UV spectrophotometric analysis
Type: physicochemical
Conditions: not given
Method in brief: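 Shake-flask method at room temperature: 1-octanol and phosphate buffer (pH 7.4) were pre-saturated by shaking for 24 h. Compound at 10^-4 M in equal volumes of both phases was shaken vigorously for 1 h, left to stand 15 min, then centrifuged 10 min at 10,000 rpm. UV absorbance of each phase was read at 280 nm against blanks, and P was taken as the octanol/water absorbance ratio.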
Work on `CC(C)[C@H](NC(=O)OCC1c2ccccc2-c2ccccc21)C(=O)O/N=C1\c2ccccc2-c2c1c(N1CCN(c3ccccn3)CC1)nc1ccc(Br)cc21` yielded a logD of 1.8.
`CCCCCC(=O)O/N=C1\c2ccccc2-c2c1c(-n1ccnc1)nc1ccc(Br)cc21` showed a logD of 2.1.
Work on `CC(=O)NCC(=O)O/N=C1\c2ccccc2-c2c1c(N1CCN(c3ccccn3)CC1)nc1ccc(Br)cc21` yielded a logD of 1.2.
With `C[C@H](NC(=O)OC(C)(C)C)C(=O)O/N=C1\c2ccccc2-c2c1c(N1CCN(c3ccccn3)CC1)nc1ccc(Br)cc21` the logD was 1.7.
In the case of `CC(C)(C)OC(=O)N[C@H](C(=O)O/N=C1\c2ccccc2-c2c1c(N1CCN(c3ccccn3)CC1)nc1ccc(Br)cc21)C(C)(C)C`, the logD is reported as 1.5.

Tested on: not listed separately
Experiment: Selectivity index, ratio CC50 for human U937 cells to MIC for Mycobacterium tuberculosis H37Rv ATCC 27294
Type: functional, U-937
Conditions: not given
With `CC(C)[C@H](NC(=O)OCC1c2ccccc2-c2ccccc21)C(=O)O/N=C1\c2ccccc2-c2c1c(N1CCN(c3ccccn3)CC1)nc1ccc(Br)cc21` the “Selectivity Index” value was over 27.
With `CC(C)(C)OC(=O)N[C@H](C(=O)O/N=C1\c2ccccc2-c2c1c(N1CCN(c3ccccn3)CC1)nc1ccc(Br)cc21)C(C)(C)C` the “Selectivity Index” value was over 26.

Reference: ChEMBL document CHEMBL1799922, “Synthesis and antimycobacterial activity of prodrugs of indeno[2,1-c]quinoline derivatives” (Eur J Med Chem, 2011)
